Experimental data: ChEMBL document CHEMBL1124417, “Synthesis and hypertensive activity of neuropeptide Y fragments and analogues with modified N- or C-termini or D-substitutions” (1989)

Legend:
Rattus norvegicus [1] = test: Mean arterial pressure was measured in conscious rats after intra arterial administration at 400 ug/kg dosage.; format: functional, Artery
Procedure, shortened: (§1)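 Conscious male Sprague-Dawley rats (240-280 g), catheterised under pentobarbital (40 mg/kg), ≥2 h recovery. Saline peptide solutions as intraarterial 100-µL bolus. MAP via pressure transducer, computed as [[…] + diastolic]. ΔMAP = value at 1 min minus mean pretreatment saline zero values (n = 4). Means ± SEM, n ≥ 3.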

Rattus norvegicus [2] = test: Mean arterial pressure was measured in conscious rats after intra arterial administration at 40 ug/kg dosage.; format: functional, Artery; procedure, shortened: as §1
Rattus norvegicus [3] = test: Hypertensive potency in conscious rats after intra arterial administration.; format: functional
Procedure, shortened: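 Male Sprague-Dawley rats (240-280 g), conscious; catheters placed under pentobarbital anaesthesia (40 mg/kg) with ≥2 h recovery. Peptides in saline given intraarterially as 100-µL bolus. ΔMAP = posttreatment minus mean pretreatment saline zero values (n = 4).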

[4] = Relative potency measured as ratio of ED50 of NPY to ED50 of analogue; format: functional

Molecule | Delta MAP (Rattus norvegicus [1]) | Delta MAP (Rattus norvegicus [2]) | ED50 (Rattus norvegicus [3]) | Ratio [4]
H-YPSKPDNPGEDAPA-OH | <5 | <5 | > 0.4 mg/kg | 
CC[C@H](C)[C@H](NC(=O)[C@H](Cc1ccc(O)cc1)NC(=O)[C@@H](N)Cc1c[nH]cn1)C(=O)N[C@@H](CC(N)=O)C(=O)N[C@@H](CC(C)C)C(=O)N[C@H](C(=O)N[C@H](C(=O)N[C@@H](CCCN=C(N)N)C(=O)N[C@@H](CCC(N)=O)C(=O)N[C@@H](CCCN=C(N)N)C(=O)N[C@@H](Cc1ccc(O)cc1)C(N)=O)[C@@H](C)O)[C@@H](C)CC | 7 | <5 | > 0.4 mg/kg | 
CC[C@H](C)[C@H](NC(=O)[C@H](Cc1ccc(O)cc1)NC(=O)[C@H](Cc1c[nH]cn1)NC(=O)[C@H](CCCN=C(N)N)NC(=O)[C@H](CC(C)C)NC(=O)[C@H](C)NC(=O)[C@H](CO)NC(=O)[C@H](Cc1ccc(O)cc1)NC(=O)[C@H](Cc1ccc(O)cc1)NC(=O)[C@H](CCCN=C(N)N)NC(=O)[C@H](C)NC(=O)[C@H](CC(C)C)NC(=O)[C@H](CC(=O)O)NC(=O)[C@H](CCC(=O)O)NC(=O)[C@H](C)NC(=O)[C@@H]1CCCN1C(=O)[C@H](C)NC(=O)[C@H](CC(=O)O)NC(=O)[C@H](CCC(=O)O)NC(=O)[C@H](C)NC(=O)[C@@H]1CCCN1C(=O)[C@H](CC(N)=O)NC(=O)[C@H](CC(=O)O)NC(=O)[C@@H]1CCCN1C(=O)[C@H](CCCCN)NC(=O)[C@H](CO)NC(=O)[C@@H]1CCCN1C(=O)[C@@H](N)Cc1ccc(O)cc1)C(=O)N[C@@H](CC(N)=O)C(=O)N[C@@H](CC(C)C)C(=O)N[C@H](C(=O)N[C@H](C(=O)N[C@@H](CCCN=C(N)N)C(=O)N[C@@H](CCC(N)=O)C(=O)N[C@@H](CCCN=C(N)N)C(=O)O)[C@@H](C)O)[C@@H](C)CC |  |  |  | 0.7
